Assay [1] addresses T1, NAD-dependent protein deacetylase sirtuin-1 (Homo sapiens) (UniProt Q96EB6).
T1 sequence (whole entry): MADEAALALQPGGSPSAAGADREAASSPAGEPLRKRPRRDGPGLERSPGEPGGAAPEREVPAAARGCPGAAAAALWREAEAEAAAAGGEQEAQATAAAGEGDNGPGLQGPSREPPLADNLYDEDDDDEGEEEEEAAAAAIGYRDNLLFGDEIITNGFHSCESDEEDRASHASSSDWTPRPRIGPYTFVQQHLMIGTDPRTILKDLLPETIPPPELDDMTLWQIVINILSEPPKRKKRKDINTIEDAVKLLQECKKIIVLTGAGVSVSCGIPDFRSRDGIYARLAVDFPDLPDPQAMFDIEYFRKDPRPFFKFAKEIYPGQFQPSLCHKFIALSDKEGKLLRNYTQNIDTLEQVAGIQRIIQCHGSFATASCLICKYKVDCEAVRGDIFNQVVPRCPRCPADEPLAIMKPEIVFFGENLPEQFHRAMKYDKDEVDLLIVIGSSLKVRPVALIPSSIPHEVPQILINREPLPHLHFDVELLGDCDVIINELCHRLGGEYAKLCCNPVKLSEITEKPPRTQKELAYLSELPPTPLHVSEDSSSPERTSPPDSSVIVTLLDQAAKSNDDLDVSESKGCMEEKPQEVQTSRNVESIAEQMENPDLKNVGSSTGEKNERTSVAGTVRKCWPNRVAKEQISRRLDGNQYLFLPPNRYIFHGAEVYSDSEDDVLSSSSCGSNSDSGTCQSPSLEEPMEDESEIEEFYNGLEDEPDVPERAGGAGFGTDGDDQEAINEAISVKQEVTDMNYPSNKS
As to the kind of experiment: Inhibition of human SIRT1 at 200 uM. The method in brief: (§1)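 Single-concentration screen at 200 µM compound in the NAD⁺-based assay, with radiolabeled nicotinamide release read by thin layer chromatography. Result is % inhibition ± standard deviation (n = 2-3).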

Assay [2] concerns the target T2, NAD-dependent protein deacetylase sirtuin-2 (Homo sapiens) (UniProt Q8IXJ6).
T2 sequence (whole entry): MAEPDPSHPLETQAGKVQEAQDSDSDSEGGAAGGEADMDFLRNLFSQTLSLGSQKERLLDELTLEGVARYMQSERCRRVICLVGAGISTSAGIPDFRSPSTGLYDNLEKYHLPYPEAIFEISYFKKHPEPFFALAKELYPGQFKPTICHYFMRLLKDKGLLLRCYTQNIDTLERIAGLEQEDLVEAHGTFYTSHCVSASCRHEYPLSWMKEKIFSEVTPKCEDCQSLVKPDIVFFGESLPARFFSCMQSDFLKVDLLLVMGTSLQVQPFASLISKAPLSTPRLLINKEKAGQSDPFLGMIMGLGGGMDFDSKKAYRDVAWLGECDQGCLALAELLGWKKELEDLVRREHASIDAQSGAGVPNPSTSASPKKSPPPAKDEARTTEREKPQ
The assay is described as follows: Inhibition of human SIRT2 at 200 uM. The method in brief:
as §1

The target in assay [3] is T3, NAD-dependent protein deacetylase sirtuin-2 (Homo sapiens, UniProt Q8IXJ6).
T3 sequence (Q8IXJ6 whole entry): T2 sequence (whole entry)
The assay is described as follows: Inhibition of human SIRT2 assessed as nicotinamide releasing by microplate filtration assay.

The target in assay [4] is T4, NAD-dependent protein deacetylase sirtuin-1 (Homo sapiens, UniProt Q96EB6).
T4 sequence (Q96EB6 whole entry): T1 sequence (whole entry)
The assay is described as follows: Inhibition of human SIRT1 assessed as nicotinamide releasing by microplate filtration assay.

By inhibition is commonly meant the relative decrease from the control value, in per cent. As a reminder, the IC50 is the concentration that gives 50% inhibition. For `O=C(NNC(=O)c1nc(-c2cccc3ccccc23)no1)Nc1cccc(C(F)(F)F)c1`, the inhibition was determined as 12% in assay [1] and 51% in assay [2]. For the same molecule, the IC50 in assay [3] was found to be 257 µM.
Take `CCCCNC(=O)NNC(=O)c1nc(-c2ccc(C(C)(C)C)cc2)no1`: the inhibition in assay [1] was found to be 22%; in assay [2], 7%.
With `CC(C)(C)OC(=O)Nc1cccc(-c2noc(C(=O)NNC(=S)Nc3ccc(C(F)(F)F)cc3)n2)c1`, the results for the inhibition in assay [1] and in assay [2] were 69% and 71%, respectively. The IC50 turned out to be 168 µM in assay [4] and 129 µM in assay [3].
As for `O=C(NNC(=S)Nc1ccc(F)cc1)c1nc(-c2cccc3ccccc23)no1`, the values for the inhibition in assay [1] and in assay [2] were 10% and 35%, respectively.
For the molecule `CC(C)(C)c1ccc(-c2noc(C(=O)NNC(=O)Nc3cccc([N+](=O)[O-])c3)n2)cc1`, the inhibition in assay [1] worked out at 18%; in assay [2] it was 39%.
For the molecule `CC(C)(C)c1ccc(-c2noc(C(=O)NNC(=S)Nc3cccc(C(F)(F)F)c3)n2)cc1`, the inhibition in assay [1] stood at 59%; in assay [2] it was 87%. Besides, the half-maximal inhibitory concentration (IC50) in assay [4] is 192 µM; in assay [3] it was 57 µM.
In the case of `O=C(NNC(=S)Nc1ccc(C(F)(F)F)cc1)c1nc(-c2cccnc2)no1`, the inhibition is 4% in assay [1] and -4% in assay [2].
For `O=C(CNC(=O)c1nc(-c2ccccc2)no1)Nc1ccccc1`, the inhibition was determined as 28% in assay [1] and 17% in assay [2].
Consider `CC(C)(C)c1ccc(-c2noc(C(=O)NNC(=S)Nc3ccccc3)n2)cc1`, for which the inhibition in assay [1] was -2%; in assay [2], 29%.
In the case of `O=C(NNC(=S)Nc1ccc(F)cc1)c1nc(-c2ccccc2)no1`, the inhibition in assay [2] is 22%.
For the molecule `CC(C)(C)c1ccc(-c2noc(C(=O)NNC(=S)Nc3ccc(C(F)(F)F)cc3)n2)cc1`, the inhibition in assay [1] came to 70%; in assay [2], 89%. Further, the IC50 worked out at 325 µM in assay [4] and 109 µM in assay [3].
As to `O=C(NNC(=S)Nc1ccc(C(F)(F)F)cc1)c1nc(-c2ccccc2)no1`, the values for the inhibition in assay [1] and in assay [2] were 29% and 8%, respectively.
Turning to `O=C(NNC(=S)Nc1cccc(C(F)(F)F)c1)c1nc(-c2cccc3ccccc23)no1`, the inhibition in assay [1] was 57%; in assay [2], 56%. The IC50 in assay [4] is 13 µM; in assay [3] it was 113 µM.
Take `O=C(CCCc1nc(-c2ccccc2)no1)Nc1ccccc1`: the inhibition in assay [1] came to 0%; in assay [2], 5%.
The corresponding values for `CC(C)(C)c1ccc(-c2noc(C(=O)NCC(=O)Nc3cccc(C(F)(F)F)c3)n2)cc1` are 20% and 18%.
Consider `O=C(NNC(=S)Nc1ccc(C(F)(F)F)cc1)c1nc(-c2cccc3ccccc23)no1`, for which the inhibition in assay [1] came out at 54%; in assay [2], 71%. Also, the IC50 in assay [4] stood at 318 µM; in assay [3], 74 µM.
Consider `CC(C)(C)c1ccc(-c2noc(C(=O)NNC(=O)Nc3ccccc3)n2)cc1`, for which the values for the inhibition in assay [1] and in assay [2] were 14% and 38%, respectively.
For `CC(C)(C)c1ccc(-c2noc(CCCC(=O)Nc3cccc(C(F)(F)F)c3)n2)cc1`, the inhibition in assay [1] stood at 17%; in assay [2] it was 0%.

The values above are taken from ChEMBL document CHEMBL1155918, “Oxadiazole-carbonylaminothioureas as SIRT1 and SIRT2 inhibitors” (J Med Chem, 2008).
